Source: ChEMBL document CHEMBL1932981, “Synthesis of novel 2, 5-dihydrofuran derivatives and evaluation of their anticancer activity” (Eur J Med Chem, 2012)

Columns and labels:
Type in all cases: functional, cell-based
HeLa = experiment: Cytotoxicity against human HeLa cells after 24 hrs by MTT assay; details: Homo sapiens, HeLa, 24 h; read-out: IC50
In short: (§1)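 Cell lines from the Navy Medical College, seeded at 8000 cells/well in 96-well plates. Compounds dissolved in DMSO (stock 10 g/L) and freshly diluted in medium. Dilutions were added in duplicate 24 h after seeding, with incubation continued at 37 °C. Viability read by MTT. IC50 taken as the concentration giving 50% growth inhibition, determined following NCCLS recommendations.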

SW480 = experiment: Cytotoxicity against human SW480 cells after 24 hrs by MTT assay; details: SW480, 24 h; in short: as §1
[1] = Cytotoxicity against human QGY7701 cells after 24 hrs by MTT assay; details: QGY7701, 24 h; in short: as §1
A549 = experiment: Cytotoxicity against human A549 cells after 24 hrs by MTT assay; in short: as §1
[2] = Homo sapiens, A549, 24 h, read-out: IC50

Row | Structure (SMILES) | IC50 (HeLa) [µM] | IC50 (SW480) [µM] | IC50 [1] [µM] | IC50 (A549; a549) | IC50 (A549; [2]) [µM]
1 | C=CC1=C(C(=O)Nc2ccc(OCC)cc2)C(c2ccc(F)cc2)OC1 (stereo unspecified) | > 100 | > 100 | 61.6 | Not Active | –
2 | C=CC1=C(C(=O)N2CCN(c3ccc(F)cc3)CC2)C(c2ccc(OC)cc2)OC1 (stereo unspecified) | 9.86 | > 100 | 11 | – | 8.31
3 | C=CC1=C(C(=O)N2CCN(c3cccc(Cl)c3Cl)CC2)C(c2ccc(OC)cc2)OC1 (stereo unspecified) | 4 | 29.2 | 4.96 | – | 8.86
4 | COc1cccc2c1C(=O)c1c(O)c3c(c(O)c1C2=O)C[C@@](O)(C(=O)CO)C[C@@H]3O[C@H]1C[C@H](N)[C@H](O)[C@H](C)O1 [DOXORUBICIN] | 1.12 | 65.2 | 8.65 | – | 6.61
